Data published in ChEMBL document CHEMBL1148336, “3-Aminopyrazole inhibitors of CDK2/cyclin A as antitumor agents. 1. Lead finding” (J Med Chem, 2004).
≈ marks a conversion by molar mass, not a printed value.

Tests used:
[1] = biological target: Aurora kinase A (Homo sapiens) (UniProt O14965); test: Inhibition of Aurora kinase A
[2] = biological target: CDC7/DBF4 (Cell division cycle 7-related protein kinase/Activator of S phase kinase) (Homo sapiens, UniProt O00311); test: Inhibition of CDC7/DBF4 kinase activity; assay type: protein-complex assay
Procedure, shortened: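 Recombinant CDC7/DBF4 (insect cells), 18 nM, with MCM2 substrate in 50 mM Hepes pH 7.5, 5 mM MgCl2, 1 mM DTT, 3 μM NaVO3. ATP/33P-γ-ATP at 2Km, substrate at 5Km, 1% DMSO, compound 10 to 0.0015 μM in 3-fold steps, 30–90 min at room temperature. SPA bead capture.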

Rattus norvegicus [3] = test: In vivo area under curve was determined for the compound after oral (po) administration at a dose of 10 mg/kg in rats; assay type: ADME, organism-based; set-up: dose 10 mg/kg, route oral
Procedure, shortened: (§1)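 Male Sprague Dawley rats (~270), fasted overnight, received a single iv or oral dose in PEG400, 4% Tween 80/dextrose (60:40), three rats per route. Jugular/catheter blood was drawn predose and at 5, 15 and 30 min and 1, 2, 4, 6 and 24 h, and plasma was analysed by LC/MS/MS. Analysis was noncompartmental: Cmax/Tmax observed, AUC by linear trapezoidal rule, and F from dose-normalized oral/iv AUC.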

[4] = biological target: Hepatocyte growth factor receptor (Homo sapiens, UniProt P08581); test: Inhibition of MET kinase activity
Procedure, shortened: (§2)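 Radiometric kinase assay. Enzyme (0.7–100 nM) and substrate (5Km) incubated with ATP/33P-γ-ATP (2Km) and compound serially diluted 3-fold from 10 to 0.0015 μM, 1% DMSO, 30–90 min at room temperature. Product separated by SPA, Dowex or phosphocellulose filter, then counted.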

[5] = Oral bioavailability after oral (po) administration at a dose of 10 mg/kg was measured in rats; assay type: ADME, organism-based; details: rat, in vivo, read-out: Bioavailabiility
Procedure, shortened: as §1

[6] = Solubility of compound was determined in buffer at a pH of 7; assay type: physicochemical; details: pH 7
Procedure, shortened: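 Nonequilibrium turbidimetric solubility. 10 mM DMSO stock was diluted into pH 7 buffer (2.5% DMSO), and turbidity was read at 50 and 250 μM. Solubility is the average of the highest clear and lowest turbid concentrations.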

Insulin receptor = Insulin receptor (Homo sapiens, UniProt P06213); test: Inhibition of IR kinase activity
Insulin receptor, sequence (P06213 28-758 limits assumed): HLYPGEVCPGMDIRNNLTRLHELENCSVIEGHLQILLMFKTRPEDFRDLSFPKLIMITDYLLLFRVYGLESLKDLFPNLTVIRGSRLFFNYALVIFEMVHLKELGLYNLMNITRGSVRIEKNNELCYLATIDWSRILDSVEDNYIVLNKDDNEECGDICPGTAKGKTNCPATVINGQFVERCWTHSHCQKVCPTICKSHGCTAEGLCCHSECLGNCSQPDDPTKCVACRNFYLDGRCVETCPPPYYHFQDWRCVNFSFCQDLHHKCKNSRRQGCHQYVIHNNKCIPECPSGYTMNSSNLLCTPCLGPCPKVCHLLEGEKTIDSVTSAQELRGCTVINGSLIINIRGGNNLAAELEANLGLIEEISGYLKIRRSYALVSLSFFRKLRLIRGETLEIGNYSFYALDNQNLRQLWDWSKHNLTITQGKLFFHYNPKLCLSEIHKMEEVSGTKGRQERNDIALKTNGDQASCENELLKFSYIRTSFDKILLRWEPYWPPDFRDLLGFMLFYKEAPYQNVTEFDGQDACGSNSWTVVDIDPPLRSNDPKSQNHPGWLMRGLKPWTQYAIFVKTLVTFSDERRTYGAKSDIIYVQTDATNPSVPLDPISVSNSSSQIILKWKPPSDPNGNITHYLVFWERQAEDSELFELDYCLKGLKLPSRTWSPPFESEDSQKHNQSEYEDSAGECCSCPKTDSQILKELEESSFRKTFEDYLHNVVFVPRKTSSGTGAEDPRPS
Insulin receptor, sequence (P06213 763-1382 limits assumed): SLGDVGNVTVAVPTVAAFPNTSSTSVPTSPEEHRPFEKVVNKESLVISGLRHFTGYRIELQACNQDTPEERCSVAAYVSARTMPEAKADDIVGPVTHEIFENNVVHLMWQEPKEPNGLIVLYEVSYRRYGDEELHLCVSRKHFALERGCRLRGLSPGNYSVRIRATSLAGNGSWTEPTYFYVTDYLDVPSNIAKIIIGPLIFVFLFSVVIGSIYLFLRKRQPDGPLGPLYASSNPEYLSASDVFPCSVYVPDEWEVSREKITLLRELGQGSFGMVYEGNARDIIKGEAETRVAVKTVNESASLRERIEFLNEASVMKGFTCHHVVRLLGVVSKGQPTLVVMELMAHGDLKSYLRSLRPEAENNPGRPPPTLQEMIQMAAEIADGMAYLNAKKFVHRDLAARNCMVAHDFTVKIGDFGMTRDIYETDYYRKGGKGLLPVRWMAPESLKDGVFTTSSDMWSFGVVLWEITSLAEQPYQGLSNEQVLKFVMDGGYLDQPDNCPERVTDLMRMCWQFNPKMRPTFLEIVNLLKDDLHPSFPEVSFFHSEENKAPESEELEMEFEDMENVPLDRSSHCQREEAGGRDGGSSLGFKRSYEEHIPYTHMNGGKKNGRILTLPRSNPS
Procedure, shortened: as §2

[7] = biological target: Serine/threonine-protein kinase Chk1 (Homo sapiens, UniProt O14757); test: Inhibition of Serine/threonine-protein kinase Chk1
Serine/threonine-protein kinase Chk1, sequence (O14757 whole entry): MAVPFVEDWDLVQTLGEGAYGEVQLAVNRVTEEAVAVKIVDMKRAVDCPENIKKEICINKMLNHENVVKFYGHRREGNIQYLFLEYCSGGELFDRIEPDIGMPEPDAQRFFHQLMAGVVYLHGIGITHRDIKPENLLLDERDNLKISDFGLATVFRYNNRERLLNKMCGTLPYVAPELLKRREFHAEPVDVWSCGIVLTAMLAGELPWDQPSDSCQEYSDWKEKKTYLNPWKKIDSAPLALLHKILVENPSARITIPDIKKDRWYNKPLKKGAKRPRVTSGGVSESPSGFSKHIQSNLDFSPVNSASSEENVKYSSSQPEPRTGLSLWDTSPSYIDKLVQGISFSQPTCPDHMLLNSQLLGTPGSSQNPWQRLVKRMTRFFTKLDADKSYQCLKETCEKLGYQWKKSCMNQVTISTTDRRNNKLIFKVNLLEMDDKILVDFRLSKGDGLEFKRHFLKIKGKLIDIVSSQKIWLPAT
Procedure, shortened: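 ATP/33P-γ-ATP 2Km, substrate 5Km, 1% DMSO, compound 10–0.0015 μM, 30–90 min at room temperature. SPA.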

[8] = biological target: Tyrosine-protein kinase ABL (Homo sapiens, UniProt P00519+P42684); test: Inhibition of V-abl tyrosine kinase (ABL); assay type: protein assay
Procedure, shortened: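 ABL at 1.2 nM, recombinant from insect cells, with MBP in 50 mM Hepes pH 7.5, 3 mM MgCl2, 3 mM MnCl2, 1 mM DTT, 3 μM NaVO3. 2Km ATP/33P-γ-ATP, 5Km substrate, 1% DMSO. 3-fold series from 10 μM, 30–90 min at room temperature. SPA readout.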

[9] = biological target: High affinity nerve growth factor receptor (Homo sapiens, UniProt P04629); test: Inhibition of Trk A kinase activity
High affinity nerve growth factor receptor, sequence (P04629 whole entry): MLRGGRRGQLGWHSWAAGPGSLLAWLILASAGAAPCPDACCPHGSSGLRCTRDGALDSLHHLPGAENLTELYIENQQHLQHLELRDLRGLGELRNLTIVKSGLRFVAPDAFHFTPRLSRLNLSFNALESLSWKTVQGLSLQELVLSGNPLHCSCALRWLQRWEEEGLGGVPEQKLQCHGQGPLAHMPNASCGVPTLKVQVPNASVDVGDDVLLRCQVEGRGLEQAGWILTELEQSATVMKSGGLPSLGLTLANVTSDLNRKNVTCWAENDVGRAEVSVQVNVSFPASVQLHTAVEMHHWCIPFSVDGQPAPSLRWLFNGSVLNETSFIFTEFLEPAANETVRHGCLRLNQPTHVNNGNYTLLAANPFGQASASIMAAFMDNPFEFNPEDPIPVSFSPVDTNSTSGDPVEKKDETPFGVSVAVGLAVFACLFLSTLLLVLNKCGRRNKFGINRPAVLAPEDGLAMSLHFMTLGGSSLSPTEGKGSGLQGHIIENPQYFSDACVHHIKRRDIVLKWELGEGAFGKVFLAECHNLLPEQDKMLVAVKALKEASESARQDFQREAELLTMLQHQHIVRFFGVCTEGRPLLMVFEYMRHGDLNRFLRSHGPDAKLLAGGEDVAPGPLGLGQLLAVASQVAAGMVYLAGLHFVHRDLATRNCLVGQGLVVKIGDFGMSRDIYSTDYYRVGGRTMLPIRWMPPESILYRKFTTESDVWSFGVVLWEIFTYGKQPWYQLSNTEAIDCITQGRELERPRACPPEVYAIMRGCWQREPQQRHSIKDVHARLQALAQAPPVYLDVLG
Procedure, shortened: as §2

Rattus norvegicus [10] = test: Maximal concentration in male Sprague-Dawley rats after 5 mg/kg intravenous dose; assay type: ADME, organism-based; set-up: dose 5 mg/kg, route intravenous; details: in vivo
Procedure, shortened: as §1

Casein kinase II = Casein kinase II (Homo sapiens, UniProt P19784+P67870+P68400); test: Inhibition of Casein kinase 2; assay type: protein-complex assay
Casein kinase II, sequence (P67870 whole entry): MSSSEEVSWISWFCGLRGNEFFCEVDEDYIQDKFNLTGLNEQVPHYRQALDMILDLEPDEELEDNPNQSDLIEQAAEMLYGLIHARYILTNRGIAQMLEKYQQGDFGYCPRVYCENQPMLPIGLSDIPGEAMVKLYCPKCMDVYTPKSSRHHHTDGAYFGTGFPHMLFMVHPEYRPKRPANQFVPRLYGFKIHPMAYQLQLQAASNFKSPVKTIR
Casein kinase II, sequence (P68400 whole entry): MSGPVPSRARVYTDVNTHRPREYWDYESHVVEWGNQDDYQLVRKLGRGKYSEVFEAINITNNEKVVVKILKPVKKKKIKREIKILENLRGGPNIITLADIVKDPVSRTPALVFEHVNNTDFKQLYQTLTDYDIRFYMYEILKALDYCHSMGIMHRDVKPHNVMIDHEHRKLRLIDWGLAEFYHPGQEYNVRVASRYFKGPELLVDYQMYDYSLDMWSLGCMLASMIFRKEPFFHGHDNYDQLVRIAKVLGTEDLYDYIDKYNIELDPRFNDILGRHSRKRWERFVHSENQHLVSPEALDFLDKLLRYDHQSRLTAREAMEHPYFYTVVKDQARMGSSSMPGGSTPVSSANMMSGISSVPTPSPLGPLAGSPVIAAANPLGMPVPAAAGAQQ
Casein kinase II, sequence (P19784 whole entry): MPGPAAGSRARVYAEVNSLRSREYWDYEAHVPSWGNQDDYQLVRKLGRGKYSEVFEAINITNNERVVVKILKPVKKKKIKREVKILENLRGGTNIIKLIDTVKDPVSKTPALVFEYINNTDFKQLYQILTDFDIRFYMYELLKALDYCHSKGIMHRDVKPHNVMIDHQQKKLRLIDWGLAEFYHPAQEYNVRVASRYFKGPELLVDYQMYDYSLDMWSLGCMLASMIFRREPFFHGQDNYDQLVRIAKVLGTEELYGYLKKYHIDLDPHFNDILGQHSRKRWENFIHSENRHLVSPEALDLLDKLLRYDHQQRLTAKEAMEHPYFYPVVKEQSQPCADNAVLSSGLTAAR
Procedure, shortened: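 33P-γ-ATP/ATP at 2Km, substrate 5Km, 1% DMSO, 3-fold dilutions from 10 μM, 30–90 min at room temperature. Phosphorylated substrate counted by SPA. Four-parameter logistic IC50, mean of at least two experiments.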

[11] = biological target: Inhibitor of nuclear factor kappa-B kinase subunit beta (Homo sapiens, UniProt O14920); test: Inhibition of I-kappa-B-kinase beta activity
Inhibitor of nuclear factor kappa-B kinase subunit beta, sequence (O14920 whole entry): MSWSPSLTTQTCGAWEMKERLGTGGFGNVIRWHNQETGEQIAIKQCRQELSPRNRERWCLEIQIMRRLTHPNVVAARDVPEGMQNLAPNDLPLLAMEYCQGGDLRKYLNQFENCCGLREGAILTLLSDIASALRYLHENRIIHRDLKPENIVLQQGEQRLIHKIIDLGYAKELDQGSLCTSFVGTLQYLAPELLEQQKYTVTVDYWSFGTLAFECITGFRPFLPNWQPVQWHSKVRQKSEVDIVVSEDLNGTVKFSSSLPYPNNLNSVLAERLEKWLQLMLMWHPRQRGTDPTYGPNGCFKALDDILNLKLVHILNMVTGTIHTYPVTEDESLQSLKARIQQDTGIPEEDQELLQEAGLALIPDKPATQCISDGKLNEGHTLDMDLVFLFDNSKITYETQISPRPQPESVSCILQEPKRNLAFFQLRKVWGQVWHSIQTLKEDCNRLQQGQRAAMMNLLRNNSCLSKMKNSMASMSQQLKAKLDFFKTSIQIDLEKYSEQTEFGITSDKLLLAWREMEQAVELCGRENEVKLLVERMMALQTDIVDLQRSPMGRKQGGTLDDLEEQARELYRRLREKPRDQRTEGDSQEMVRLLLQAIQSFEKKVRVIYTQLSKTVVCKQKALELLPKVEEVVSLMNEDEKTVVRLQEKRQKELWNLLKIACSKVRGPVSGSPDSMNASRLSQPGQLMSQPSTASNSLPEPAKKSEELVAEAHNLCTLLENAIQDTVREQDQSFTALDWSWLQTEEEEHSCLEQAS
Procedure, shortened: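 ATP/33P-γ-ATP 2Km, substrate 5Km, 1% DMSO, 10–0.0015 μM compound, 30–90 min at room temperature. SPA detection.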

[12] = biological target: Glycogen synthase kinase-3 beta (Homo sapiens, UniProt P49841); test: Inhibition of Glycogen synthase kinase-3 beta
Procedure, shortened: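 GSK-3β at 20 nM (in-house, insect cells), MBP substrate, 50 mM Hepes pH 7.5, 3 mM MgCl2, 3 mM MnCl2, 1 mM DTT, 3 μM NaVO3. ATP/33P-γ-ATP 2Km, substrate 5Km, 1% DMSO. 3-fold dilutions from 10 μM, 30–90 min at room temperature. SPA.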

[13] = biological target: 3-phosphoinositide-dependent protein kinase 1 (Homo sapiens, UniProt O15530); test: Inhibition of PDK1 kinase activity
3-phosphoinositide-dependent protein kinase 1, sequence (O15530 whole entry): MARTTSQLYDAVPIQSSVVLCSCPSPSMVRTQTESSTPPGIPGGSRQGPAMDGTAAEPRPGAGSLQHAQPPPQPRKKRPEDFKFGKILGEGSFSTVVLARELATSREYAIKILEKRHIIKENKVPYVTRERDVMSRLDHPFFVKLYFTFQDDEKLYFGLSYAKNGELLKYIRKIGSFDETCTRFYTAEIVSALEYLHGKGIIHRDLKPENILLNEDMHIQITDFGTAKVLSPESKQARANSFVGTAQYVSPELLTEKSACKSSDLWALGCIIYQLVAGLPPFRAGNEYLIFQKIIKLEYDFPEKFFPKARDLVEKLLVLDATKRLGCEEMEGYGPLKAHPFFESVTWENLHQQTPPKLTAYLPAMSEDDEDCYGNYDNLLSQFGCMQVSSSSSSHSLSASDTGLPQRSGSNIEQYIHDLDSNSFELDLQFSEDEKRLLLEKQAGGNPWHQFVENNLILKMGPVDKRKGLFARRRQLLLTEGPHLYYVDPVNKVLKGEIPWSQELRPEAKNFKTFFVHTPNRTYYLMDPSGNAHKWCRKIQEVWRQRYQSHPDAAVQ
Procedure, shortened: as §2

IC50 [1]: > 10 µM | IC50 [2]: > 10 µM | AUC total (Rattus norvegicus [3]): 38.18 µM·h | IC50 [4]: > 10 µM | bioavailability [5]: 89.8% | solubility [6]: 22 µM (≈ 6.41 µg/mL) | IC50 (Insulin receptor): > 10 µM | IC50 [7]: > 10 µM | IC50 [8]: > 10 µM | IC50 [9]: > 10 µM | Cmax (Rattus norvegicus [10]): 19.4 µM | IC50 (Casein kinase II): > 10 µM | IC50 [11]: > 10 µM | IC50 [12]: 1.91 µM | IC50 [13]: > 10 µM
Structure (SMILES): O=C(Cc1ccc2ccccc2c1)Nc1cc(C2CC2)n[nH]1
